Several values for one entry are separate records, joined by “and”; a condition that tells them apart may be missing. Equal entries are not always repeated.
How the values were obtained:
Fibroblast = experiment: Multiplex assay against human fibroblast; type: toxicity, cell-based
Procedure, shortened: (§1)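 With compound added, live cells were imaged on a CQ1 microscope at 37°C and 5% CO2; staining with Hoechst33342, BioTracker Green Microtubule Cytoskeleton Dye, MitoTracker Red and Annexin V Alexa Fluor 680 had been done at seeding. The CellPathfinder machine-learning gating scheme split cells into Hoechst high-intensity objects or normal cells, normal cells into healthy, pyknosed or fragmented nuclei, and pyknosed cells into mitotic or apoptotic. The tubulin, mitochondrial-mass and membrane-permeability phenotypes are per cents of healthy-nucleus cells.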

U2OS = experiment: Multiplex assay against U2OS; type: toxicity, cell-based; conditions: human; procedure, shortened: as §1
[1] = 12 h, 1 µM, compound concentration 1 uM
[2] = 12 h, 10 µM, compound concentration 10 uM
[3] = 24 h, 1 µM, compound concentration 1 uM
[4] = 24 h, 10 µM, compound concentration 10 uM
[5] = 48 h, 1 µM, compound concentration 1 uM
[6] = 48 h, 10 µM, compound concentration 10 uM

Structure (SMILES): Cc1cc(O)c(-c2ccc([C@@H](C)CN(C)C)cc2)c2c1[nH]c(=O)c1sccc12
- Population Healthy Nuclei (%) (Fibroblast; [1]): 67% and 56% and 55.08% and 75.51%
- Population Hoechst High Intensity Objects (%) (Fibroblast; [1]): 7% and 2% and 0%
- Population Membrane Permeable-Phenotype (%) (Fibroblast; [1]): 1% and 4% and 5.83% and 9.91%
- Population Mitochondria Different-Phenotype (%) (Fibroblast; [1]): 17% and 12% and 18.45% and 20.72%
- Population Mitotic Cells (%) (Fibroblast; [1]): 72.41% [middle of 4 runs]
- Population Normal (%) (Fibroblast; [1]): 92% and 97% and 100%
- Population Pyknosed Nuclei (%) (Fibroblast; [1]): 20% and 21% and 33.16% and 19.73%
- Population Tubulin-Different-Phenotype (%) (Fibroblast; [1]): 44% and 52% and 26.21% and 40.54%
- Total Cell Count (Fibroblast; [1]): 145 and 115 and 187 and 147
- Population Apoptotic (%) (Fibroblast; [2]): 69% [middle of 4 runs]
- Population Healthy Nuclei (%) (Fibroblast; [2]): 63% and 55% and 58.38% and 64.17%
- Population Hoechst High Intensity Objects (%) (Fibroblast; [2]): 6% and 5% and 0%
- Population Membrane Permeable-Phenotype (%) (Fibroblast; [2]): 8.7% [middle of 4 runs]
- Population Mitochondria Different-Phenotype (%) (Fibroblast; [2]): 40% [middle of 4 runs]
- Population Mitotic Cells (%) (Fibroblast; [2]): 30% and 75.86% and 55.84%
- Population Normal (%) (Fibroblast; [2]): 93% and 94% and 100%
- Population Pyknosed Nuclei (%) (Fibroblast; [2]): 29.44% [middle of 4 runs]
- Population Tubulin-Different-Phenotype (%) (Fibroblast; [2]): 90% and 80% and 81.74% and 85.06%
- Total Cell Count (Fibroblast; [2]): 146 and 137 and 197 and 240
- Population Healthy Nuclei (%) (Fibroblast; [3]): 66% and 54% and 64.88% and 75%
- Population Hoechst High Intensity Objects (%) (Fibroblast; [3]): 7% and 9% and 0%
- Population Membrane Permeable-Phenotype (%) (Fibroblast; [3]): 0% and 1% and 5.5% and 9.26%
- Population Mitochondria Different-Phenotype (%) (Fibroblast; [3]): 21.1% [middle of 4 runs]
- Population Mitotic Cells (%) (Fibroblast; [3]): 54% and 47% and 85.37% and 84.62%
- Population Normal (%) (Fibroblast; [3]): 92% and 90% and 100%
- Population Pyknosed Nuclei (%) (Fibroblast; [3]): 21% and 16% and 24.4% and 18.06%
- Population Tubulin-Different-Phenotype (%) (Fibroblast; [3]): 73% and 56% and 47.71% and 50.93%
- Total Cell Count (Fibroblast; [3]): 119 and 111 and 168 and 144
- Population Apoptotic (%) (Fibroblast; [4]): 57% [middle of 4 runs]
- Population Healthy Nuclei (%) (Fibroblast; [4]): 65% and 51% and 52.84% and 54.55%
- Population Hoechst High Intensity Objects (%) (Fibroblast; [4]): 3% and 8% and 0%
- Population Membrane Permeable-Phenotype (%) (Fibroblast; [4]): 0% and 3% and 6.45% and 8.77%
- Population Mitochondria Different-Phenotype (%) (Fibroblast; [4]): 42% and 34% and 53.76% and 42.11%
- Population Mitotic Cells (%) (Fibroblast; [4]): 43.68% [middle of 4 runs]
- Population Normal (%) (Fibroblast; [4]): 96% and 91% and 100%
- Population Pyknosed Nuclei (%) (Fibroblast; [4]): 34.66% [middle of 4 runs]
- Population Tubulin-Different-Phenotype (%) (Fibroblast; [4]): 87% and 81% and 80.65% and 92.11%
- Total Cell Count (Fibroblast; [4]): 122 and 124 and 176 and 209
- Population Apoptotic (%) (Fibroblast; [5]): 57% [middle of 4 runs]
- Population Healthy Nuclei (%) (Fibroblast; [5]): 55% and 48% and 49.14% and 75.38%
- Population Hoechst High Intensity Objects (%) (Fibroblast; [5]): 7% and 9% and 0%
- Population Mitochondria Different-Phenotype (%) (Fibroblast; [5]): 20% [middle of 4 runs]
- Population Mitotic Cells (%) (Fibroblast; [5]): 52% [middle of 4 runs]
- Population Normal (%) (Fibroblast; [5]): 92% and 90% and 100%
- Population Pyknosed Nuclei (%) (Fibroblast; [5]): 24% and 20% and 28.57% and 19.23%
- Population Tubulin-Different-Phenotype (%) (Fibroblast; [5]): 70% and 62% and 43.02% and 59.18%
- Total Cell Count (Fibroblast; [5]): 118 and 103 and 175 and 130
- Population Apoptotic (%) (Fibroblast; [6]): 70% and 71% and 49.33% and 79.12%
- Population Healthy Nuclei (%) (Fibroblast; [6]): 53% and 43% and 45.16% and 48.13%
- Population Hoechst High Intensity Objects (%) (Fibroblast; [6]): 10% and 7% and 0%
- Population Membrane Permeable-Phenotype (%) (Fibroblast; [6]): 0% and 8.33% and 20%
- Population Mitochondria Different-Phenotype (%) (Fibroblast; [6]): 53% and 30% and 44.05%
- Population Mitotic Cells (%) (Fibroblast; [6]): 29% [middle of 4 runs]
- Population Normal (%) (Fibroblast; [6]): 89% and 92% and 100%
- Population Tubulin-Different-Phenotype (%) (Fibroblast; [6]): 89% and 85% and 58.33% and 77.78%
- Total Cell Count (Fibroblast; [6]): 117 and 136 and 186 and 187
- Population Apoptotic (%) (U2OS; [1]): 70% [middle of 4 runs]
- Population Healthy Nuclei (%) (U2OS; [1]): 48% and 63% and 56.09% and 62.5%
- Population Hoechst High Intensity Objects (%) (U2OS; [1]): 4% and 2% and 0.32% and 0%
- Population Normal (%) (U2OS; [1]): 95% and 97% and 99.68% and 100%
- Population Tubulin-Different-Phenotype (%) (U2OS; [1]): 12% and 14% and 4% and 6.67%
- Population Apoptotic (%) (U2OS; [2]): 64% and 69% and 40.85% and 42.19%
- Population Healthy Nuclei (%) (U2OS; [2]): 50% and 56% and 56.98% and 52.11%
- Population Hoechst High Intensity Objects (%) (U2OS; [2]): 4% and 8% and 0%
- Population Mitotic Cells (%) (U2OS; [2]): 35% and 30% and 59.15% and 57.81%
- Population Normal (%) (U2OS; [2]): 95% and 91% and 100%
- Population Pyknosed Nuclei (%) (U2OS; [2]): 41.28% [middle of 4 runs]
- Population Tubulin-Different-Phenotype (%) (U2OS; [2]): 72% and 45% and 70.41% and 64.86%
- Population Apoptotic (%) (U2OS; [3]): 92% [middle of 4 runs]
- Population Healthy Nuclei (%) (U2OS; [3]): 34% [middle of 4 runs]
